# Screens as filed in PubChem BioAssay.
# GASC1 inh: blocks human GASC-1 (KDM4C) demethylase activity | GST-KDM4C 2-372, H3K9me3 peptide, LANCE TR-FRET | inhibition, % at 12.5 µM | hit rate 0.15% among 96,000 | AID 720574;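 active = mean replicate inhibition above about 25%, with at least 55% of replicates also reaching it, limit read from the data, passing the limit was not always enough; inconclusive = only one of those two conditions met; inactive = neither condition met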
#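 Material: GST-tagged GASC-1 (JMJD2C) catalytic fragment, aa 2-372 / Quantity: enzyme final amount 10 nM / Medium: HEPES buffer, pH 7.5, plus ascorbate / Doses: one test concentration per compound / Incubation: 30 min reaction, 60 min detection, RT / Measured by: LANCE TR-FRET / Read-out: inhibition from TR-FRET ratio decrease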
# T cruzi growth-1: blocks T. cruzi growth in NIH3T3 culture | hit rate 5.9% among 77,000 | T. cruzi beta-gal in NIH3T3, GalScreen luminescence, 90 h | inhibition, % at 8.34 µM | AID 624255;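 active = mean inhibition above about 93%, with at least 55% of replicates each passing it, limit read from the data, passing the limit was not always enough; inconclusive = only one of those two conditions holds; inactive = neither condition holds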
# IDH1 R132H inh: IDH1 R132H (human) inhibition; IDH1 R132H reductase, diaphorase/resazurin fluorescence, 60 min; inhibition, % at 10 µM; hit rate 0.18% among 70,000; in the data active = inhibition above about 34%; inconclusive = no clear call, values can overlap the other calls; inactive = below about 11%;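 note: 0% = DMSO and 100% = no enzyme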
# Target sequence (O75874 whole entry R132H): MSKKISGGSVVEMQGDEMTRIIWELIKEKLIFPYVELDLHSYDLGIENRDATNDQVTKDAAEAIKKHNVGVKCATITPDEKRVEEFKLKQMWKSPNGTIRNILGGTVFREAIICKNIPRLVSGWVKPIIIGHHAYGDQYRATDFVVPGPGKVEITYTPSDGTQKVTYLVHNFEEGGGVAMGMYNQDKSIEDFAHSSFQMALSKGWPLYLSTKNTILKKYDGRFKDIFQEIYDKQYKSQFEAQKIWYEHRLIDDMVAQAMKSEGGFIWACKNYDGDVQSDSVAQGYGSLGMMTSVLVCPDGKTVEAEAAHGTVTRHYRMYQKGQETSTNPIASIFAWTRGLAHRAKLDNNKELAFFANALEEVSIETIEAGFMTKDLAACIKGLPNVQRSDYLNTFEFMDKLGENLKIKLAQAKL
# Pf Dd2 inh: P. falciparum Dd2 growth inhibition. SYBR Green, 72 h; hits give low values. activity change, % at 10 µM. hit rate 2.3% among 94,000. AID 1159554; in the data active = activity change below about -80%; inconclusive = no clear call, values can overlap the other calls
# T cruzi growth-2: inhibitors of T. cruzi proliferation; shares compounds with T cruzi growth-1; T. cruzi beta-gal in NIH3T3, GalScreen luminescence, 90 h; inhibition, % at 8.35 µM; hit rate 72% among 5,600;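 active = mean replicate inhibition above about 95% and at least 55% of replicates individually reaching it, limit read from the data; inconclusive = only one of the two criteria is met; inactive = neither criterion is met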
# T cruzi growth-3: blocks T. cruzi growth in NIH3T3 host cells | shares compounds with T cruzi growth-1 | T. cruzi beta-gal in NIH3T3, GalScreen luminescence, 90 h | inhibition, % at 2.09 µM | hit rate 21% among 5,600 | AID 651740;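 active = mean inhibition above about 95%, with at least 55% of replicates also reaching it, limit read from the data; inconclusive = meets just one of the two conditions; inactive = meets neither condition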;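 note: plate controls were neutral control median for no effect and positive control median for full effect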
# 3T3 cytotox: NIH/3T3 (mouse) viability loss | cytotoxicity (signal decrease), % at 8.35 µM | NIH/3T3 viability, CellTiter-Glo ATP luminescence, 90 h | shares compounds with T cruzi growth-1 | AID 651742 | hit rate 14% among 5,600;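 active = mean signal decrease across replicates above about 35% based on untreated-well scatter, with enough replicates individually passing, limit read from the data; inconclusive = no rule stated though some were filed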;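 note: 0% = median of neutral control wells and 100% = median of positive control wells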
# 3T3 cytotox 2: cytotoxicity in mouse NIH/3T3 fibroblasts | shares compounds with T cruzi growth-1 | NIH/3T3 viability, CellTiter-Glo ATP luminescence, 90 h | inhibition, % at 24.9 µM | hit rate 56% among 5,600 | AID 651744;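 active = mean loss of cell viability signal at or above a set limit, and enough replicates individually reaching it; inconclusive = meets only the mean limit or only the replicate share; inactive = meets neither condition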;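 note: 0% = median of neutral control wells and 100% = median of positive control wells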
# Starred values were filed as active, the others as inactive; ? = inconclusive; · = not tested or not shown. Most compounds without a hit are left out; they make up all but 5.8% or so of the library.
SMILES,GASC1 inh,T cruzi growth-1,IDH1 R132H inh,Pf Dd2 inh,T cruzi growth-2,T cruzi growth-3,3T3 cytotox,3T3 cytotox 2
C[C@H]1CN([C@@H](C)CO)C(=O)Cc2cc(NC(=O)Cc3ccccc3)ccc2O[C@H]1CN(C)Cc1ccc(C(F)(F)F)cc1,0,105*,0,6,108*,67,14,104*
COc1cccc(S(=O)(=O)N2CCCCN3[C@H](CO)[C@H](c4ccc(-c5cccnc5)cc4)[C@@H]3C2)c1,-1,118*,·,13,103*,66,-8,24
C[C@@H]1CN([C@@H](C)CO)C(=O)c2cccc(NS(C)(=O)=O)c2O[C@@H]1CN(C)S(=O)(=O)c1cccs1,0,-25,1,-15,·,·,·,·
COc1ccc2c3c([nH]c2c1)[C@H](CO)N(Cc1nccs1)CC31CN(C(=O)C2CCC2)C1,0,·,·,-18,·,·,·,·
O=C(Nc1ccccc1)N1CCCCN2[C@H](C1)[C@H](c1ccc(-c3ccccc3F)cc1)[C@@H]2CO,-1,113*,·,17,108*,60,14,?
O=C(O)C[C@@H]1C[C@H]2c3cc(NS(=O)(=O)c4ccccc4)ccc3O[C@H]2[C@@H](CO)O1,-1,-20,0,11,·,·,·,·
COc1cccc(C#Cc2ccc([C@H]3[C@H](C#N)N(C(=O)C4CCCC4)[C@H]3CO)cc2)c1,-4,·,·,-57,·,·,·,·
CC(C)NC(=O)N(C)C[C@H]1Oc2ncc(C#Cc3ccccc3F)cc2C(=O)N([C@H](C)CO)C[C@H]1C,-2,72,-2,-55,·,·,·,·
O=C(C1CC1)N1CCCCN2[C@@H](CO)[C@H](c3ccc(-c4cccc(F)c4)cc3)[C@@H]2C1,0,?,·,23,100*,87,22,37*
CCC(C)N1CCC2(CC1)N=c1c(c3c4c5c(C)c(O)c3c(O)c1=NC(=O)/C(C)=C\C=C[C@H](C)[C@H](O)[C@@H](C)[C@@H](O)[C@@H](C)[C@H](OC(C)=O)[C@H](C)[C@@H](OC)/C=C\O[C@@](C)(O5)C4=O)N2 (some centres not stated),·,·,0,·,·,·,·,·
CCCC#Cc1ccc([C@H]2[C@@H](CO)N3CCCCN(CC4CCOCC4)C[C@H]23)cc1,0,124*,·,-53,93,78,30,101*
C[C@@H]1CCCCO[C@H](CN(C)S(=O)(=O)c2ccccc2)[C@H](C)CN([C@@H](C)CO)C(=O)c2cc(NC(=O)Nc3ccc(F)cc3)ccc2O1,-3,105*,·,-72,109*,66,-25,24
C[C@@H]1CN([C@@H](C)CO)S(=O)(=O)c2ccc(C#CCN(C)C)cc2O[C@@H]1CN(C)Cc1ccccn1,8,?,-3,-30,82,68,31,28*
COc1ccc(-c2ccc([C@H]3[C@@H](C#N)N(C(=O)NC(C)C)[C@H]3CO)cc2)cc1,-3,98*,·,-80,105*,109*,12,34*
C[C@@H]1CN([C@H](C)CO)C(=O)c2cc(NC(=O)Nc3ccc(C(F)(F)F)cc3)ccc2O[C@@H]1CN(C)S(=O)(=O)c1cccs1,-2,?,0,12,108*,19,23,40*
COc1ccc(S(=O)(=O)N(C)CC(=O)Nc2ccc(C(N)=O)cc2)cc1C,·,·,0,·,·,·,·,·
O=C(Nc1ccc(F)cc1)N1CCCCN2[C@H](CO)[C@@H](c3ccc(-c4ccccc4F)cc3)[C@H]2C1,·,104*,·,-53,97*,?,58*,105*
Cc1ccc([N+](=O)[O-])cc1NC(=O)C1(c2ccccc2)CCN(S(=O)(=O)c2ccccc2)CC1,·,·,0,·,·,·,·,·
CC(=O)N1CC[C@H]2[C@H](CO)Nc3ccc(C#Cc4ccccc4F)cc3[C@H]21,-3,·,·,-21,·,·,·,·
COc1cccc(NC(=O)N(C)C[C@H]2Oc3cc(C#Cc4ccncc4)ccc3S(=O)(=O)N([C@H](C)CO)C[C@@H]2C)c1,0,19,0,-54,·,·,·,·
